In ChEMBL document CHEMBL2396626, “Exploiting drug-resistant enzymes as tools to identify thienopyrimidinone inhibitors of human immunodeficiency virus reverse transcriptase-associated ribonuclease H” (J Med Chem, 2013):
Activity calls are given as the source filed them. No cut-off for these calls is given here.

Tests used:
[1] = biological target: Human immunodeficiency virus type 1 reverse transcriptase (Human immunodeficiency virus 1) (UniProt Q72547); assay: Binding affinity to HIV-1 reverse transcriptase p66/p51 assessed as decrease in melting temperature at 10 uM by differential scanning fluorimetric analysis in presence of Mg2+
[2] = biological target: Human immunodeficiency virus type 1 reverse transcriptase (Human immunodeficiency virus 1, UniProt Q72547); assay: Inhibition of RNase H activity of wild type HIV-1 reverse transcriptase using 18 nucleotide 3'-fluorescein-labeled RNA/18 nucleotide 5'-dabsyl-labeled DNA hybrid as substrate after 10 mins by fluorescence spectrometric analysis
[3] = Inhibition of RNase H activity of HIV-1 reverse transcriptase p66/p51 T286A mutant using 18 nucleotide 3'-fluorescein-labeled RNA/18 nucleotide 5'-dabsyl-labeled DNA hybrid as substrate after 10 mins by fluorescence spectrometric analysis; design: species or system Human immunodeficiency virus 1
[4] = Inhibition of RNase H activity of HIV-1 reverse transcriptase p66/p51 R284A mutant using 18 nucleotide 3'-fluorescein-labeled RNA/18 nucleotide 5'-dabsyl-labeled DNA hybrid as substrate after 10 mins by fluorescence spectrometric analysis; design: species or system Human immunodeficiency virus 1
[5] = Inhibition of RNase H activity of HIV-1 reverse transcriptase p66/p51 C280A mutant using 18 nucleotide 3'-fluorescein-labeled RNA/18 nucleotide 5'-dabsyl-labeled DNA hybrid as substrate after 10 mins by fluorescence spectrometric analysis; design: species or system Human immunodeficiency virus 1
[6] = Inhibition of RNase H activity of HIV-1 reverse transcriptase p66/p51 V276A mutant using 18 nucleotide 3'-fluorescein-labeled RNA/18 nucleotide 5'-dabsyl-labeled DNA hybrid as substrate after 10 mins by fluorescence spectrometric analysis; design: species or system Human immunodeficiency virus 1
[7] = Selectivity ratio of CC50 for human CEM-SS cells to EC50 for Human immunodeficiency virus 1 RF isolate; assay type: ADME, cell-based
CEM-SS = assay: Cytotoxicity against human CEM-SS cells by XTT assay; assay type: cell-based
Outline: (§1)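 Cytopathic-protection format: HIV-1 RF isolate in human T-cell line CEM-SS, with cell viability read by XTT-based assay.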

[8] = test system: Human immunodeficiency virus 1; assay: Antiviral activity against Human immunodeficiency virus 1 RF isolate infected in human CEM-SS cells by XTT assay; assay type: functional, organism-based
Outline: as §1

[9] = biological target: Human immunodeficiency virus type 1 integrase (Human immunodeficiency virus 1) (UniProt Q7ZJM1); assay: Inhibition of HIV-1 integrase using DNA duplex as substrate at 50 uM preincubated for 10 mins prior to substrate addition measured after 1 hr
[10] = test system: Human immunodeficiency virus type 1 reverse transcriptase (Human immunodeficiency virus 1), Q72547 [Y181C]; assay: Inhibition of HIV-1 reverse transcriptase Y181C mutant at 50 uM
[11] = test system: Human immunodeficiency virus type 1 reverse transcriptase (Human immunodeficiency virus 1), Q72547 [K103N]; assay: Inhibition of HIV-1 reverse transcriptase K103N mutant at 50 uM
[12] = test system: Human immunodeficiency virus 1; assay: Inhibition of HIV-1 DNA-dependent DNA polymerase using DNA duplex as substrate at 50 uM after 15 mins by PAGE relative to control
[13] = biological target: Human immunodeficiency virus type 1 reverse transcriptase (Human immunodeficiency virus 1) (UniProt Q72547); assay: Inhibition of RNase H activity of HIV-1 reverse transcriptase using 18 nucleotide 3'-fluorescein-labeled RNA/18 nucleotide 5'-dabsyl-labeled DNA hybrid as substrate by Yonetani-Theorell plot analysis in presence of beta-thujaplicinol
Outline: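 Yonetani-Theorell: RNase H rates at 250 nM RNA/DNA substrate, fixed enzyme, thienopyrimidinone 0–5 μM against β-thujaplicinol 0, 0.125, 0.25, 0.5, 1 μM; hydrolysis started with substrate, monitored 60 min; V0/Vi plotted and fitted to two-inhibitor equation with interaction term.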

[14] = biological target: Human immunodeficiency virus type 1 reverse transcriptase (Human immunodeficiency virus 1) (UniProt Q72547); assay: Binding affinity to HIV-1 reverse transcriptase p66/p51-RNA/DNA hybrid complex assessed as decrease in melting temperature at 10 uM by differential scanning fluorimetric analysis in presence of Mg2+
[15] = biological target: Human immunodeficiency virus type 1 reverse transcriptase (Human immunodeficiency virus 1) (UniProt Q72547); conditions: 500 uM

Human immunodeficiency virus type 1 integrase (Human immunodeficiency virus 1), sequence (Q7ZJM1 as listed by the source): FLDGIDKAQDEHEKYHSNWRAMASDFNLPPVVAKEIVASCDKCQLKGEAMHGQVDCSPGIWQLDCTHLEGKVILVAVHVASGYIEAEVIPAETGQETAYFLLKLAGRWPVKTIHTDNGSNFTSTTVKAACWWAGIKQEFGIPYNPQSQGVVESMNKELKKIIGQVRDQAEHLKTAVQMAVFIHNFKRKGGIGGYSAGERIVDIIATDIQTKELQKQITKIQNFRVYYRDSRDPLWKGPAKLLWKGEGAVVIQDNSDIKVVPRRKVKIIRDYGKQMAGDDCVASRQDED

SMILES	IC50 [2] [nM]	IC50 [3] [nM]	IC50 [4] [nM]	IC50 [5] [nM]	IC50 [6] [nM]	also measured
Cc1sc2nc(-c3ccc([N+](=O)[O-])cc3)[nH]c(=O)c2c1C	–	–	–	–	–	ΔTm [1]: 0.5 °C
COc1ccc(-c2nc3sc(C)c(C)c3c(=O)[nH]2)cc1OC	12600	–	–	–	–	–
Cc1sc2nc(-c3cc(C(F)(F)F)cc(C(F)(F)F)c3)[nH]c(=O)c2c1C	> 50000	–	–	–	–	–
O=C(O)c1ccc(-c2nc3sc4c(c3c(=O)[nH]2)CCCCC4)cc1	1900	32000	950	> 50000	460	–
Cc1sc2nc(-c3cc(O)c(O)c(O)c3)[nH]c(=O)c2c1C	690	–	–	–	–	–
Cc1sc2nc(-c3ccc(F)c(F)c3)[nH]c(=O)c2c1C	> 50000	–	–	–	–	–
O=c1[nH]c(-c2ccc(O)cc2O)nc2sc3c(c12)CCCCC3	9300	–	–	–	–	–
CCCc1c(CC)sc2nc(-c3ccc(O)c(O)c3)[nH]c(=O)c12	590	820	1400	500	760	Ratio CC50/EC50 [7]: 3.7; CC50 (CEM-SS): 33.7 µM; EC50 [8]: 9.2 µM; inhibition [9]: inactive; inhibition [10]: Active; inhibition [11]: Active; inhibition [12]: > 60%; ΔTm [1]: 0.5 °C
CCCc1c(C)sc2nc(-c3cccc(O)c3O)[nH]c(=O)c12	1700	5700	3500	2900	4100	Ratio CC50/EC50 [7]: 4; CC50 (CEM-SS): 12.4 µM; EC50 [8]: 3.1 µM; inhibition [9]: inactive; ΔTm [1]: 0.5 °C
O=c1[nH]c(-c2ccc(O)c(O)c2)nc2sc3c(c12)CCC3	320	370	470	260	210	inhibition [9]: inactive; inhibition [10]: Active; inhibition [11]: Active; inhibition [12]: > 60%; ΔTm [1]: 0.5 °C
Cc1sc2nc(-c3ccccn3)[nH]c(=O)c2c1C	4200	–	–	–	–	–
CCCc1c(C)sc2nc(-c3ccc(O)c(O)c3)[nH]c(=O)c12	490	570	800	370	560	Ratio CC50/EC50 [7]: 5.9; CC50 (CEM-SS): 11.2 µM; EC50 [8]: 1.9 µM; ΔTm [1]: 0.5 °C
Cc1sc2nc(-c3ccc(Cl)c([N+](=O)[O-])c3)[nH]c(=O)c2c1C	12000	–	–	–	–	–
O=c1[nH]c(-c2cc(O)ccc2O)nc2sc3c(c12)CCCCC3	1700	–	–	–	–	–
O=c1[nH]c(-c2cc(O)cc(O)c2)nc2sc3c(c12)CCCCC3	2600	–	–	–	–	–
Cc1sc2nc(-c3cc(O)cc(O)c3)[nH]c(=O)c2c1C	5200	–	–	–	–	–
Cc1sc2nc(-c3ccccc3)[nH]c(=O)c2c1C	11300	–	–	–	–	–
O=c1[nH]c(-c2ccc(O)c(O)c2)nc2sc3c(c12)CCCC3	370	460	920	290	410	inhibition [9]: inactive; inhibition [10]: Active; inhibition [11]: Active; inhibition [12]: > 60%; ΔTm [1]: 0.5 °C
O=c1[nH]c(-c2ccc(C(F)(F)F)cc2)nc2sc3c(c12)CCCCC3	3100	7200	540	10600	530	–
O=c1[nH]c(-c2ccc(O)c(O)c2)nc2sc3c(c12)CCCCC3	290	360	550	260	370	Ratio CC50/EC50 [7]: 4.3; inhibition [13]: Active; CC50 (CEM-SS): 6.8 µM; EC50 [8]: 1.6 µM; inhibition [9]: inactive; ΔTm [1]: 0.5 °C; ΔTm [14]: 5.9 °C
Cc1sc2nc(-c3ccc(O)cc3)[nH]c(=O)c2c1C	790	3700	200	> 50000	140	–

SMILES	IC50 [2] [nM]	IC50 [3] [nM]	IC50 [4] [nM]	IC50 [5] [nM]	IC50 [6] [nM]	also measured
CCCCc1c(C)sc2nc(-c3ccc(O)c(O)c3)[nH]c(=O)c12	420	1100	1200	490	910	Ratio CC50/EC50 [7]: 3.2; CC50 (CEM-SS): 25.4 µM; EC50 [8]: 7.9 µM; inhibition [9]: inactive; inhibition [10]: Active; inhibition [11]: Active; inhibition [12]: > 60%; ΔTm [1]: 0.5 °C
O=c1[nH]c(-c2cccc(O)c2O)nc2sc3c(c12)CCCCC3	1800	3600	2900	1600	2800	Ratio CC50/EC50 [7]: 3.6; CC50 (CEM-SS): 9.8 µM; EC50 [8]: 2.7 µM; ΔTm [1]: 0.5 °C
Cc1sc2nc(-c3ccc(C(F)(F)F)cc3)[nH]c(=O)c2c1C	1300	7500	230	> 50000	310	–
O=c1[nH]c(-c2ccccc2)nc2sc3c(c12)CCCCC3	4100	27900	1300	41400	960	–
Cc1sc2nc(-c3cc4ccccc4[nH]3)[nH]c(=O)c2c1C	480	960	120	> 50000	160	–
Cc1sc2nc(-c3ccc(O)c(O)c3)[nH]c(=O)c2c1C	260	280	300	320	390	Ratio CC50/EC50 [7]: 2.3; inhibition [13]: Active; CC50 (CEM-SS): 8.9 µM; EC50 [8]: 3.8 µM; inhibition [9]: inactive; ΔTm [1]: 0.5 °C; ΔTm [14]: 5.8 °C
Cc1sc2nc(-c3cccc(C(F)(F)F)c3)[nH]c(=O)c2c1C	> 50000	–	–	–	–	–
CC(C)c1ccc(O)c(=O)c(O)c1	–	–	–	–	–	ΔTm [15]: 2 °C; ΔTm [1]: 0.5 °C
Cc1sc2nc(-c3ccc([N+](=O)[O-])o3)[nH]c(=O)c2c1C	16900	–	–	–	–	–
Cc1sc2nc(-c3cccc(O)c3)[nH]c(=O)c2c1C	> 50000	–	–	–	–	–
Cc1sc2nc(-c3cccnc3)[nH]c(=O)c2c1C	8300	–	–	–	–	–
Cc1sc2nc(-c3ccc(C(=O)O)cc3)[nH]c(=O)c2c1C	1600	–	–	–	–	–
Cc1sc2nc(-c3cc(O)c(O)cc3O)[nH]c(=O)c2c1C	1600	–	–	–	–	–
O=c1[nH]c(-c2ccc(O)c(O)c2)nc2sc3c(c12)CCCCCC3	260	290	280	230	110	inhibition [9]: inactive; inhibition [10]: Active; inhibition [11]: Active; inhibition [12]: > 60%; ΔTm [1]: 0.5 °C
COc1cc(-c2nc3sc(C)c(C)c3c(=O)[nH]2)ccc1O	> 50000	–	–	–	–	–
Cc1sc2nc(-c3ccc(O)c(F)c3)[nH]c(=O)c2c1C	> 50000	–	–	–	–	–
COc1ccc(-c2nc3sc(C)c(C)c3c(=O)[nH]2)cc1	9100	–	–	–	–	–
O=c1[nH]c(-c2ccc(O)cc2)nc2sc3c(c12)CCCCC3	3200	6600	650	15800	640	–
Cc1sc2nc(-c3cccc([N+](=O)[O-])c3)[nH]c(=O)c2c1C	1500	–	340	> 50000	260	–
Cc1sc2nc(-c3cc(O)ccc3O)[nH]c(=O)c2c1C	9300	–	–	–	–	–
